Measurements reported in ChEMBL document CHEMBL3875153, “Design and synthesis of isatin/triazole conjugates that induce apoptosis and inhibit migration of MGC-803 cells” (Eur J Med Chem, 2016).

Experiments:
[1] = Cytotoxicity against human TE1 cells assessed as growth inhibition after 72 hrs by CCK8 assay; format: functional, cell-based, TE-1
Outline: (§1)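 Exponentially growing cells were trypsinized and seeded at 2 × 10^4 cells/mL (100 µL/well). After 24 h, medium was replaced with compound at 0.5–256 µM (twofold steps). Plates were incubated 72 h at 37 °C, 5% CO2, then with CCK-8 for 4 h. A450 was read. Three independent runs; IC50 given as mean and SD.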

[2] = Cytotoxicity against human MCF7 cells assessed as growth inhibition after 72 hrs by CCK8 assay; format: functional, cell-based; outline: as §1
[3] = Cytotoxicity against human SW780 cells assessed as growth inhibition after 72 hrs by CCK8 assay; format: functional, cell-based; outline: as §1
[4] = Cytotoxicity against human MGC803 cells assessed as growth inhibition after 72 hrs by CCK8 assay; format: functional, cell-based, MGC-803; outline: as §1
[5] = Cytotoxicity against human HL-7702 cells assessed as growth inhibition after 72 hrs by CCK8 assay; format: toxicity, cell-based, L02; outline: as §1
[6] = Cytotoxicity against human GES-1 cells assessed as growth inhibition after 72 hrs by CCK8 assay; format: toxicity, cell-based, GES1; outline: as §1

SMILES	IC50 ([1]; te-1)	IC50 ([2]; mcf7)	IC50 ([3]; sw780)	IC50 ([4]; mgc-803)	IC50 ([5]; l02)	IC50 ([6]; ges1)	IC50 ([1]; Homo sapiens, TE-1, 72 h, read-out: IC50) [µM]	IC50 ([2]; Homo sapiens, MCF7, 72 h, read-out: IC50) [µM]	IC50 ([3]; Homo sapiens, SW780, 72 h, read-out: IC50) [µM]	IC50 ([4]; Homo sapiens, MGC-803, 72 h, read-out: IC50) [µM]	IC50 at 72 h ([5]; human, HL-7702 cells) [µM]	IC50 at 72 h ([6]; human, GES-1 cells) [µM]
O=C1C(=O)N(Cc2cn(CC(=O)N3CCNCC3)nn2)c2c(Cl)ccc(Cl)c21	Nd(Insoluble)	Nd(Insoluble)	Nd(Insoluble)	Nd(Insoluble)	Nd(Insoluble)	Nd(Insoluble)						
O=c1[nH]cc(F)c(=O)[nH]1 [FLUOROURACIL]							17.3	13.2	6.99	10.6	12.8	13.8
